Where a name gives a salt, the structure may show the parent alone.
Key:
Type in all cases: functional, cell-based
A549 = assay: Antiproliferative activity in human A549 cells after 48 hrs by MTT assay; conditions: A549, 48 h
Method in brief: (§1)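 Cells exposed to compound for 48 h. Viability read by MTT, with absorbance of the solubilised MTT product at 570 nm. IC50 derived from at least three independent experiments.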

MCF7 = assay: Antiproliferative activity in human MCF7 cells after 48 hrs by MTT assay; conditions: MCF7, 48 h; method in brief: as §1
K562 = assay: Antiproliferative activity in human K562 cells after 48 hrs by MTT assay; conditions: K562, 48 h; method in brief: as §1

SMILES: CCN(CC)Cc1ccc2c(c1O)-c1ccc(cc1O)CCc1ccc(O)c(c1)Oc1ccc(cc1)CC2
- IC50 (A549): 5.74 µM
- IC50 (MCF7): 7.59 µM
- IC50 (K562): 7.86 µM

SMILES: Oc1ccc2cc1Oc1ccc(cc1)CCc1ccc(CN3CCN(Cc4ccccc4)CC3)c(O)c1-c1ccc(cc1O)CC2
- IC50 (A549): > 20 µM
- IC50 (MCF7): > 20 µM
- IC50 (K562): > 20 µM

SMILES: Oc1ccc2cc1Oc1ccc(cc1)CCc1cccc(OCCN3CCCCCC3)c1-c1ccc(cc1O)CC2
- IC50 (A549): 2.98 µM
- IC50 (MCF7): 3.03 µM
- IC50 (K562): 2.73 µM

SMILES: c1cc2c(c(OCCCN3CCCC3)c1)-c1ccc(cc1OCCCN1CCCC1)CCc1ccc(OCCCN3CCCC3)c(c1)Oc1ccc(cc1)CC2
- IC50 (A549): 1.67 µM
- IC50 (MCF7): 2.12 µM
- IC50 (K562): 2.13 µM

SMILES: CN(CCO)Cc1ccc2c(c1O)-c1ccc(cc1O)CCc1ccc(O)c(c1)Oc1ccc(cc1)CC2
- IC50 (A549): 9.07 µM
- IC50 (MCF7): 8.28 µM
- IC50 (K562): 9.19 µM

SMILES: Oc1ccc2cc1Oc1ccc(cc1)CCc1cccc(OCCCN3CCCC3)c1-c1ccc(cc1O)CC2
- IC50 (A549): 4.53 µM
- IC50 (MCF7): 3.68 µM
- IC50 (K562): 2.94 µM

SMILES: CCN(CC)CCOc1cccc2c1-c1ccc(cc1O)CCc1ccc(O)c(c1)Oc1ccc(cc1)CC2
- IC50 (A549): 1.87 µM
- IC50 (MCF7): 2.73 µM
- IC50 (K562): 2.23 µM

SMILES: c1cc2c(c(OCCN3CCOCC3)c1)-c1ccc(cc1OCCN1CCOCC1)CCc1ccc(OCCN3CCOCC3)c(c1)Oc1ccc(cc1)CC2
- IC50 (A549): 5.23 µM
- IC50 (MCF7): 4.19 µM
- IC50 (K562): 3.43 µM

SMILES: CN(C)CCCOc1ccc2cc1Oc1ccc(cc1)CCc1cccc(OCCCN(C)C)c1-c1ccc(cc1OCCCN(C)C)CC2
- IC50 (A549): 1.44 µM
- IC50 (MCF7): 3.05 µM
- IC50 (K562): 2.5 µM

SMILES: CN1CCN(Cc2ccc3c(c2O)-c2ccc(cc2O)CCc2ccc(O)c(c2)Oc2ccc(cc2)CC3)CC1
- IC50 (A549): 5.59 µM
- IC50 (MCF7): 6.02 µM
- IC50 (K562): 3.31 µM

SMILES: CN(C)CCCOc1cccc2c1-c1ccc(cc1O)CCc1ccc(O)c(c1)Oc1ccc(cc1)CC2
- IC50 (A549): 1.99 µM
- IC50 (MCF7): 3.25 µM
- IC50 (K562): 2.61 µM

SMILES: COc1ccc(N2CCN(Cc3cc4cc(c3O)Oc3ccc(cc3)CCc3ccc(CN5CCN(c6ccc(OC)cc6)CC5)c(O)c3-c3ccc(cc3O)CC4)CC2)cc1
- IC50 (A549): > 20 µM
- IC50 (MCF7): > 20 µM
- IC50 (K562): > 20 µM

SMILES: COCCN(CCOC)Cc1cc2cc(c1O)Oc1ccc(cc1)CCc1ccc(CN(CCOC)CCOC)c(O)c1-c1ccc(cc1O)CC2
- IC50 (A549): > 20 µM
- IC50 (MCF7): > 20 µM
- IC50 (K562): > 20 µM

SMILES: CN(CCO)Cc1cc2cc(c1O)Oc1ccc(cc1)CCc1ccc(CN(C)CCO)c(O)c1-c1ccc(cc1O)CC2
- IC50 (A549): 5.21 µM
- IC50 (MCF7): 6 µM
- IC50 (K562): 5.67 µM

SMILES: O=[N+]([O-])c1cc2cc(c1O)Oc1ccc(cc1)CCc1cccc(O)c1-c1ccc(cc1O)CC2
- IC50 (A549): > 20 µM
- IC50 (MCF7): > 20 µM
- IC50 (K562): > 20 µM

SMILES: c1cc2c(c(OCCN3CCCCC3)c1)-c1ccc(cc1OCCN1CCCCC1)CCc1ccc(OCCN3CCCCC3)c(c1)Oc1ccc(cc1)CC2
- IC50 (A549): 0.97 µM
- IC50 (MCF7): 0.24 µM
- IC50 (K562): 0.56 µM

SMILES: CC(=O)Nc1cc2cc(c1O)Oc1ccc(cc1)CCc1cccc(O)c1-c1ccc(cc1O)CC2
- IC50 (A549): > 20 µM
- IC50 (MCF7): > 20 µM
- IC50 (K562): > 20 µM

SMILES: CC(=O)Nc1cc2cc(c1OC(C)=O)Oc1ccc(cc1)CCc1cccc(OC(C)=O)c1-c1ccc(cc1OC(C)=O)CC2
- IC50 (A549): > 20 µM
- IC50 (MCF7): > 20 µM
- IC50 (K562): > 20 µM

SMILES: Oc1ccc2cc1Oc1ccc(cc1)CCc1ccc(CN3CCC(O)CC3)c(O)c1-c1ccc(cc1O)CC2
- IC50 (A549): 5.74 µM
- IC50 (MCF7): 9.05 µM
- IC50 (K562): 7.07 µM

SMILES: Oc1ccc2cc1Oc1ccc(cc1)CCc1ccc(CN3CCCCC3)c(O)c1-c1ccc(cc1O)CC2
- IC50 (A549): 7.12 µM
- IC50 (MCF7): 5.07 µM
- IC50 (K562): 5.88 µM

SMILES: c1cc2c(c(OCCN3CCCCCC3)c1)-c1ccc(cc1OCCN1CCCCCC1)CCc1ccc(OCCN3CCCCCC3)c(c1)Oc1ccc(cc1)CC2
- IC50 (A549): 0.53 µM
- IC50 (MCF7): 0.66 µM
- IC50 (K562): 0.26 µM

SMILES: COc1ccc(N2CCN(Cc3ccc4c(c3O)-c3ccc(cc3O)CCc3ccc(O)c(c3)Oc3ccc(cc3)CC4)CC2)cc1
- IC50 (A549): > 20 µM
- IC50 (MCF7): > 20 µM
- IC50 (K562): > 20 µM

SMILES: CC(C)(C)OC(=O)N1CCN(Cc2ccc3c(c2O)-c2ccc(cc2O)CCc2ccc(O)c(c2)Oc2ccc(cc2)CC3)CC1
- IC50 (A549): > 20 µM
- IC50 (MCF7): > 20 µM
- IC50 (K562): > 20 µM

SMILES: Oc1ccc2cc1Oc1ccc(cc1)CCc1ccc(CN3CCCC3)c(O)c1-c1ccc(cc1O)CC2
- IC50 (A549): 2.26 µM
- IC50 (MCF7): 2.41 µM
- IC50 (K562): 4.82 µM

SMILES: CCN(CC)CCOc1ccc2cc1Oc1ccc(cc1)CCc1cccc(OCCN(CC)CC)c1-c1ccc(cc1OCCN(CC)CC)CC2
- IC50 (A549): 0.78 µM
- IC50 (MCF7): 0.56 µM
- IC50 (K562): 0.65 µM

SMILES: Oc1cc2ccc1-c1c(ccc(CN3CCOCC3)c1O)CCc1ccc(cc1)Oc1cc(cc(CN3CCOCC3)c1O)CC2
- IC50 (A549): > 20 µM
- IC50 (MCF7): > 20 µM
- IC50 (K562): > 20 µM

SMILES: CN(C)CCOc1cccc2c1-c1ccc(cc1O)CCc1ccc(O)c(c1)Oc1ccc(cc1)CC2
- IC50 (A549): 1.3 µM
- IC50 (MCF7): 2.38 µM
- IC50 (K562): 1.56 µM

SMILES: Oc1ccc2cc1Oc1ccc(cc1)CCc1cccc(OCCN3CCCC3)c1-c1ccc(cc1O)CC2
- IC50 (A549): 2.02 µM
- IC50 (MCF7): 2.42 µM
- IC50 (K562): 2.22 µM

SMILES: Oc1cc2ccc1-c1c(ccc(CN3CCN(Cc4ccccc4)CC3)c1O)CCc1ccc(cc1)Oc1cc(cc(CN3CCN(Cc4ccccc4)CC3)c1O)CC2
- IC50 (A549): > 20 µM
- IC50 (MCF7): > 20 µM
- IC50 (K562): > 20 µM

SMILES: COCCN(CCOC)Cc1ccc2c(c1O)-c1ccc(cc1O)CCc1ccc(O)c(c1)Oc1ccc(cc1)CC2
- IC50 (A549): > 20 µM
- IC50 (MCF7): > 20 µM
- IC50 (K562): > 20 µM

SMILES: CN(C)Cc1cc2cc(c1O)Oc1ccc(cc1)CCc1ccc(CN(C)C)c(O)c1-c1ccc(cc1O)CC2
- IC50 (A549): 4.81 µM
- IC50 (MCF7): 4.22 µM
- IC50 (K562): 2.84 µM

SMILES: Oc1ccc2cc1Oc1ccc(cc1)CCc1ccc(CN3CCOCC3)c(O)c1-c1ccc(cc1O)CC2
- IC50 (A549): > 20 µM
- IC50 (MCF7): > 20 µM
- IC50 (K562): > 20 µM

SMILES: CC(C)(C)OC(=O)N1CCN(Cc2cc3cc(c2O)Oc2ccc(cc2)CCc2ccc(CN4CCN(C(=O)OC(C)(C)C)CC4)c(O)c2-c2ccc(cc2O)CC3)CC1
- IC50 (A549): > 20 µM
- IC50 (MCF7): > 20 µM
- IC50 (K562): > 20 µM

SMILES: Nc1cc2cc(c1O)Oc1ccc(cc1)CCc1cccc(O)c1-c1ccc(cc1O)CC2
- IC50 (A549): > 20 µM
- IC50 (MCF7): > 20 µM
- IC50 (K562): > 20 µM

SMILES: CN1CCN(Cc2cc3cc(c2O)Oc2ccc(cc2)CCc2ccc(CN4CCN(C)CC4)c(O)c2-c2ccc(cc2O)CC3)CC1
- IC50 (A549): 2.16 µM
- IC50 (MCF7): 2.89 µM
- IC50 (K562): 3.32 µM

SMILES: c1cc2c(c(OCCN3CCCC3)c1)-c1ccc(cc1OCCN1CCCC1)CCc1ccc(OCCN3CCCC3)c(c1)Oc1ccc(cc1)CC2
- IC50 (A549): 1.04 µM
- IC50 (MCF7): 0.88 µM
- IC50 (K562): 1.79 µM

SMILES: Oc1ccc2cc1Oc1ccc(cc1)CCc1cccc(OCCN3CCOCC3)c1-c1ccc(cc1O)CC2
- IC50 (A549): 7.49 µM
- IC50 (MCF7): 5.02 µM
- IC50 (K562): 10.1 µM

SMILES: Oc1ccc2cc1Oc1ccc(cc1)CCc1cccc(OCCN3CCCCC3)c1-c1ccc(cc1O)CC2
- IC50 (A549): 2.13 µM
- IC50 (MCF7): 2.49 µM
- IC50 (K562): 2.31 µM

SMILES: CCCCN(CCCC)Cc1ccc2c(c1O)-c1ccc(cc1O)CCc1ccc(O)c(c1)Oc1ccc(cc1)CC2
- IC50 (A549): > 20 µM
- IC50 (MCF7): > 20 µM
- IC50 (K562): > 20 µM

SMILES: Oc1cc2ccc1-c1c(ccc(CN3CCCCC3)c1O)CCc1ccc(cc1)Oc1cc(cc(CN3CCCCC3)c1O)CC2
- IC50 (A549): 4.85 µM
- IC50 (MCF7): 2.04 µM
- IC50 (K562): 0.66 µM

SMILES: COc1cccc2c1C(=O)c1c(O)c3c(c(O)c1C2=O)C[C@@](O)(C(=O)CO)C[C@@H]3O[C@H]1C[C@H](N)[C@H](O)[C@H](C)O1 [DOXORUBICIN HYDROCHLORIDE]
- IC50 (A549): 1.45 µM
- IC50 (MCF7): 2.3 µM
- IC50 (K562): 0.61 µM

SMILES: Oc1ccc2cc1Oc1ccc(cc1)CCc1ccc(CN3CCSCC3)c(O)c1-c1ccc(cc1O)CC2
- IC50 (A549): 16.3 µM
- IC50 (MCF7): 15.8 µM
- IC50 (K562): 13.4 µM

SMILES: CCCCN(CCCC)Cc1cc2cc(c1O)Oc1ccc(cc1)CCc1ccc(CN(CCCC)CCCC)c(O)c1-c1ccc(cc1O)CC2
- IC50 (A549): > 20 µM
- IC50 (MCF7): > 20 µM
- IC50 (K562): > 20 µM

SMILES: Oc1cc2ccc1-c1c(ccc(CN3CCSCC3)c1O)CCc1ccc(cc1)Oc1cc(cc(CN3CCSCC3)c1O)CC2
- IC50 (A549): 10.2 µM
- IC50 (MCF7): 9.25 µM
- IC50 (K562): 8.35 µM

SMILES: CCN(CC)Cc1cc2cc(c1O)Oc1ccc(cc1)CCc1ccc(CN(CC)CC)c(O)c1-c1ccc(cc1O)CC2
- IC50 (A549): 3.78 µM
- IC50 (MCF7): 1.05 µM
- IC50 (K562): 1.86 µM

SMILES: Oc1cc2ccc1-c1c(ccc(CN3CCC(O)CC3)c1O)CCc1ccc(cc1)Oc1cc(cc(CN3CCC(O)CC3)c1O)CC2
- IC50 (A549): 3.26 µM
- IC50 (MCF7): 3.95 µM
- IC50 (K562): 2.56 µM

SMILES: CN(C)c1cc2cc(c1O)Oc1ccc(cc1)CCc1cccc(O)c1-c1ccc(cc1O)CC2
- IC50 (A549): > 20 µM
- IC50 (MCF7): > 20 µM
- IC50 (K562): > 20 µM
